The test system of experiment [1] is HeLa. Kind of experiment: Antiproliferative activity against human HeLa cells after 48 hrs by WST1 assay. In kind it is functional, cell-based. A digest of the protocol:
(§1)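 Cells seeded at 5 × 10^3/well and left 24 h, then given a concentration series for 24, 48 or 72 h. WST-1 reagent added and incubated at 37 °C for 30 min–2 h until color change; absorbance 450 nm. Growth inhibition = (1 − [sample − background]/[control − background]) × 100. IC50 mean ± SD, three cell preparations.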
On the technique in general: Formazan colour is commonly taken as a measure of viable cells.

The target of experiment [2] is T1, Toll-like receptor 3/8/9 (Homo sapiens) (UniProt O15455+Q9NR96+Q9NR97). Kind of experiment: Agonist activity at TLR3/TLR8/TLR9 in human THP1 cells assessed as increase in IL-8 mRNA level after 12 hrs by qRT-PCR method. It is filed as cell-based. A digest of the protocol:
(§2)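 THP-1 cells (1.5 × 10^6/well) differentiated with PMA (20 nM) for 2 days, then 24 h in fresh RPMI 1640; nonadherent cells removed. Treated with indicated compound concentrations for 12 h, washed with PBS, and mRNA measured by qRT-PCR. Expressed as fold change versus untreated control, poly I:C (5 μg/mL) as reference. Mean ± SD of three independent experiments.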

Another experiment concerns the target Toll-like receptor 4 (Homo sapiens, UniProt O00206). The experiment is described as follows: Agonist activity at human TLR4 expressed in HEK293 cells assessed as induction of NF-kB activation-mediated SEAP production after 24 hrs by HTS assay. It is filed as cell-based. A digest of the protocol:
(§3)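 Stable HEK293 lines expressing a single hTLR plus a SEAP reporter, grown in DMEM/10% FBS with selective antibiotics. Seeded at 5 × 10^4 cells/well for 24 h at 37 °C, then treated 24 h. Supernatant mixed with QUANTI-Blue, 1 h at 37 °C, OD 620 nm. Cognate agonists: Pam3CSK4 (TLR2), poly I:C (TLR3), LPS (TLR4), FLA-BS (TLR5), R848 (TLR7). EC50 as mean ± SD.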

The test system of experiment [3] is HeLa. The experiment is described as follows: Cell cycle arrest in human HeLa cells assessed as accumulation at S phase after 24 hrs by propidium iodide staining based flow cytometry. In kind it is functional. Background: Flow cytometry measures light scatter and fluorescence of single cells or particles in a stream.
For experiment [4], the system named is HeLa. The experiment is described as follows: Cell cycle arrest in human HeLa cells assessed as accumulation at S phase at 30 uM after 24 hrs by propidium iodide staining based flow cytometry (reference value: 31%). It is filed as functional.
The target of experiment [5] is T1, Toll-like receptor 3/8/9 (Homo sapiens). Kind of experiment: Agonist activity at TLR3/TLR8/TLR9 in human THP1 cells assessed as increase in TNFalpha production after 24 hrs by ELISA. It is filed as cell-based. A digest of the protocol:
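THP-1 cells (1.5 × 10^6/well) in RPMI 1640 with 10% FBS, differentiated with PMA (20 nM) for 2 days, then 24 h in fresh medium; nonadherent cells removed. Compound added at indicated concentrations for 24 h. Supernatant TNF-α measured by ELISA. Reference ligands were poly I:C, R848 and CpG ODN2006.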

A further experiment addresses T2, Toll-like receptor 7 (Homo sapiens, UniProt Q9NYK1).
T2 sequence (Q9NYK1 whole entry): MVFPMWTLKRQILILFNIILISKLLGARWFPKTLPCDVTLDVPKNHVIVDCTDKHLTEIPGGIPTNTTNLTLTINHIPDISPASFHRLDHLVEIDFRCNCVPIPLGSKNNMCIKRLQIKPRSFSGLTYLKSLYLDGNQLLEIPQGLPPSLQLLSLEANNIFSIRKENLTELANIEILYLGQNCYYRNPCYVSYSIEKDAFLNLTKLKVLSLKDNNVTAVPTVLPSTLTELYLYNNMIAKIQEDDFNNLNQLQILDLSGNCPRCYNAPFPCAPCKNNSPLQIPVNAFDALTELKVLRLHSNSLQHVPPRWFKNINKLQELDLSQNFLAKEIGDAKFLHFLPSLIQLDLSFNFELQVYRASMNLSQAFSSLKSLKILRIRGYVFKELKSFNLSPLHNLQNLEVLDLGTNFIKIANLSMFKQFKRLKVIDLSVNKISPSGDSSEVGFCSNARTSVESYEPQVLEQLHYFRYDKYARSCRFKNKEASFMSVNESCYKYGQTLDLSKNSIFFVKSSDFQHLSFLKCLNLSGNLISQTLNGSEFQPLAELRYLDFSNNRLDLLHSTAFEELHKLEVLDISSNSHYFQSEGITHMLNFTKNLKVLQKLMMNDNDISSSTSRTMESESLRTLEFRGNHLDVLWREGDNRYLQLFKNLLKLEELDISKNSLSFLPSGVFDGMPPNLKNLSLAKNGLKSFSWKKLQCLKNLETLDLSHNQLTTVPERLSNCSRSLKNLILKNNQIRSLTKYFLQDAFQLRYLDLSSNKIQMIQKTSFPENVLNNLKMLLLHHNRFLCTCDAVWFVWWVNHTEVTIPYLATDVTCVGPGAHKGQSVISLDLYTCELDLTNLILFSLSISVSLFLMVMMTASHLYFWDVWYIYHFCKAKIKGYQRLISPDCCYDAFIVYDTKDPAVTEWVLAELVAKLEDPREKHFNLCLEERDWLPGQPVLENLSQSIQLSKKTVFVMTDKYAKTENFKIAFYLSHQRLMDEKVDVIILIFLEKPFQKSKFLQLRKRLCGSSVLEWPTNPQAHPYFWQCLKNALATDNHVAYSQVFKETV
Kind of experiment: Agonist activity at human TLR7 expressed in HEK293 cells assessed as induction of NF-kB activation-mediated SEAP production after 24 hrs by HTS assay. In kind it is cell-based. A digest of the protocol: as §3

Experiment [6] concerns HeLa. The experiment is described as follows: Cell cycle arrest in human HeLa cells assessed as accumulation at G0/G1 phase at 10 uM after 24 hrs by propidium iodide staining based flow cytometry (reference value: 52%). It is filed as functional.
In experiment [7] the test system is HeLa. Kind of experiment: Cell cycle arrest in human HeLa cells assessed as accumulation at G2/M phase at 30 uM after 24 hrs by propidium iodide staining based flow cytometry (reference value: 17%). It is filed as functional.
In experiment [8] the test system is HeLa. Kind of experiment: Cell cycle arrest in human HeLa cells assessed as accumulation at S phase at 40 uM after 24 hrs by propidium iodide staining based flow cytometry (reference value: 31%). In kind it is functional.
The test system of experiment [9] is HeLa. The experiment is described as follows: Cell cycle arrest in human HeLa cells assessed as accumulation at G2/M phase at 40 uM after 24 hrs by propidium iodide staining based flow cytometry (reference value: 17%). In kind it is functional.
Experiment [10] deals with HMEC. Kind of experiment: Antiproliferative activity against HMEC after 72 hrs by WST1 assay. It is filed as cell-based. Conditions: Homo sapiens. A digest of the protocol: as §1
For experiment [11], the system named is HeLa. The experiment is described as follows: Antiproliferative activity against human HeLa cells after 72 hrs by WST1 assay. In kind it is functional, cell-based. A digest of the protocol:
as §1

Another experiment addresses Toll-like receptor 2 (Homo sapiens, UniProt O60603). The experiment is described as follows: Agonist activity at human TLR2 expressed in HEK293 cells assessed as induction of NF-kB activation-mediated SEAP production after 24 hrs by HTS assay. In kind it is cell-based. A digest of the protocol:
as §3

The target of experiment [12] is T1, Toll-like receptor 3/8/9 (Homo sapiens). Kind of experiment: Agonist activity at TLR3/TLR8/TLR9 in human THP1 cells assessed as increase in TNFalpha mRNA level after 12 hrs by qRT-PCR method. It is filed as cell-based. A digest of the protocol:
as §2

The target in the next experiment is Toll-like receptor 5 (Homo sapiens, UniProt O60602). Kind of experiment: Agonist activity at human TLR5 expressed in HEK293 cells assessed as induction of NF-kB activation-mediated SEAP production after 24 hrs by HTS assay. It is filed as cell-based. A digest of the protocol: as §3
Toll-like receptor 5, sequence (O60602 whole entry): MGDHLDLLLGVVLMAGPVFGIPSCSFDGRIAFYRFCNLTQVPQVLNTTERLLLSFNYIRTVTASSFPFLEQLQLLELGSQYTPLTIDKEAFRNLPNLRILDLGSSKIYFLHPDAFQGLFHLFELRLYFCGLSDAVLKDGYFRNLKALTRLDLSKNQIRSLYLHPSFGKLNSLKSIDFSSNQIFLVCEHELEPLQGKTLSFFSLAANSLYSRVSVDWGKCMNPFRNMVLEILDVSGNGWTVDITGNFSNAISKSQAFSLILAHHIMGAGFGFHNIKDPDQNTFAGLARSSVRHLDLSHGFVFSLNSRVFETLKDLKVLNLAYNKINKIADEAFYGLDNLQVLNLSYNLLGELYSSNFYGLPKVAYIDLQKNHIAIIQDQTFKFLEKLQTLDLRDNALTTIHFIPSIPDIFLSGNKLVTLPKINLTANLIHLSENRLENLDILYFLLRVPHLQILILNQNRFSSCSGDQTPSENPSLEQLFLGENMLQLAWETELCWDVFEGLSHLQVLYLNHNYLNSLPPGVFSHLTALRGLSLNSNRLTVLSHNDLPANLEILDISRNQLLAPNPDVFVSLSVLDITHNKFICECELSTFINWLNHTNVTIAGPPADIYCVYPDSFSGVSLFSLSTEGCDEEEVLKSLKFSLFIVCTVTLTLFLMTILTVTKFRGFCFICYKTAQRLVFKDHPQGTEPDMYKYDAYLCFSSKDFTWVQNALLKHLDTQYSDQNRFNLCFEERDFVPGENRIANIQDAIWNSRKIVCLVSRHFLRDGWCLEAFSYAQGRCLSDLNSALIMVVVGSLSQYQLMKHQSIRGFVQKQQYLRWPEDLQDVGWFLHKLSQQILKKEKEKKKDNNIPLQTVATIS
Experiment [13] has as its system HMEC. The experiment is described as follows: Antiproliferative activity against HMEC after 48 hrs by WST1 assay. It is filed as cell-based. The conditions noted are these: Homo sapiens. A digest of the protocol:
as §1

T1 sequence (O15455 whole entry, looked up): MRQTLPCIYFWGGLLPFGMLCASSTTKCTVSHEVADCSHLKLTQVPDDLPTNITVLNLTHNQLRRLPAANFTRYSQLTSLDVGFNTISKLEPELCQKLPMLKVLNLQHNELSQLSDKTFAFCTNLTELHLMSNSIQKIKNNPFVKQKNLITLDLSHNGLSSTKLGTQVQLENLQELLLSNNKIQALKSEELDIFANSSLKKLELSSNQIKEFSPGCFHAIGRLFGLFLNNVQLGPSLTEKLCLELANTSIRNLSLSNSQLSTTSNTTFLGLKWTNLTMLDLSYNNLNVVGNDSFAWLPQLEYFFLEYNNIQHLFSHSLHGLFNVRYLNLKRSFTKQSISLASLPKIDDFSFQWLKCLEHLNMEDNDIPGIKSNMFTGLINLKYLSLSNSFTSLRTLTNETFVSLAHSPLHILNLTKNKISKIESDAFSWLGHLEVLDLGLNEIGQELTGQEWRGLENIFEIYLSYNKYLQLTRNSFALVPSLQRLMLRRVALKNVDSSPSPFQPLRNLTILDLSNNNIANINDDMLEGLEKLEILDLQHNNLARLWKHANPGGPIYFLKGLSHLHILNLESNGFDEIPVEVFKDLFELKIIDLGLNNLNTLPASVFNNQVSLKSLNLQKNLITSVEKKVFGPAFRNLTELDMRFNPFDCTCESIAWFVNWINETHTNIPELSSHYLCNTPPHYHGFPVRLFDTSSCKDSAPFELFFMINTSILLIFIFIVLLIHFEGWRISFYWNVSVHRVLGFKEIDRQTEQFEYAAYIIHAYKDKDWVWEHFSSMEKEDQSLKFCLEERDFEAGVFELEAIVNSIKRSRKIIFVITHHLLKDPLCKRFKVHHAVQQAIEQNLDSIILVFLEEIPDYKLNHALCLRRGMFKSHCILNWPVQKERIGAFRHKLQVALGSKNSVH
T1 sequence (Q9NR96 whole entry, looked up): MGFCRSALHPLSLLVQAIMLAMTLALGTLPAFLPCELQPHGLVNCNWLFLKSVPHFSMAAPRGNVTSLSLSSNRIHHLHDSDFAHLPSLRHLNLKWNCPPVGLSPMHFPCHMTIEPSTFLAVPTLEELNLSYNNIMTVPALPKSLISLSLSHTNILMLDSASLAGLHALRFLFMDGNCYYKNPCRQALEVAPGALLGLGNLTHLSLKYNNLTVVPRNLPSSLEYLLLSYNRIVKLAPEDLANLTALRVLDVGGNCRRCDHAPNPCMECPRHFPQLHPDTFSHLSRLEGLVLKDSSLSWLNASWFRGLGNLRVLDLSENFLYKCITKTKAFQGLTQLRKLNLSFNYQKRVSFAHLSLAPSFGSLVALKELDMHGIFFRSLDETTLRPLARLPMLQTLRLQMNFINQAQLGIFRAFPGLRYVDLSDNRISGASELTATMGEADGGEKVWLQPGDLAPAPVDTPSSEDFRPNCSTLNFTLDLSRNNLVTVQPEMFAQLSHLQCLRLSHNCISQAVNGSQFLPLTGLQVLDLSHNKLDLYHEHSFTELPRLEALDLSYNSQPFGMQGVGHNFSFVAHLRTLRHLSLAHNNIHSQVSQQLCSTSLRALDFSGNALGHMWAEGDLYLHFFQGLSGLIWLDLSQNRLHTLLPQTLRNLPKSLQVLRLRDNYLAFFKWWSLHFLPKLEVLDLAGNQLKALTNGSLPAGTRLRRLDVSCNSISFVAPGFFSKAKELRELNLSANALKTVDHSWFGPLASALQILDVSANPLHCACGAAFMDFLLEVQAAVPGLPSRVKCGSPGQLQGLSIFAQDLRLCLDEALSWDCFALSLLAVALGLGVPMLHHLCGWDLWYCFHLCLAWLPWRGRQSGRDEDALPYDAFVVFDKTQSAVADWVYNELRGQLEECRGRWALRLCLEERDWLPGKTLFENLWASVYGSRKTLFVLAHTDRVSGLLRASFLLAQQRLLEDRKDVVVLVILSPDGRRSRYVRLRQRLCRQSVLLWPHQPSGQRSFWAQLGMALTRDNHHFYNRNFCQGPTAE
T1 sequence (Q9NR97 whole entry, looked up): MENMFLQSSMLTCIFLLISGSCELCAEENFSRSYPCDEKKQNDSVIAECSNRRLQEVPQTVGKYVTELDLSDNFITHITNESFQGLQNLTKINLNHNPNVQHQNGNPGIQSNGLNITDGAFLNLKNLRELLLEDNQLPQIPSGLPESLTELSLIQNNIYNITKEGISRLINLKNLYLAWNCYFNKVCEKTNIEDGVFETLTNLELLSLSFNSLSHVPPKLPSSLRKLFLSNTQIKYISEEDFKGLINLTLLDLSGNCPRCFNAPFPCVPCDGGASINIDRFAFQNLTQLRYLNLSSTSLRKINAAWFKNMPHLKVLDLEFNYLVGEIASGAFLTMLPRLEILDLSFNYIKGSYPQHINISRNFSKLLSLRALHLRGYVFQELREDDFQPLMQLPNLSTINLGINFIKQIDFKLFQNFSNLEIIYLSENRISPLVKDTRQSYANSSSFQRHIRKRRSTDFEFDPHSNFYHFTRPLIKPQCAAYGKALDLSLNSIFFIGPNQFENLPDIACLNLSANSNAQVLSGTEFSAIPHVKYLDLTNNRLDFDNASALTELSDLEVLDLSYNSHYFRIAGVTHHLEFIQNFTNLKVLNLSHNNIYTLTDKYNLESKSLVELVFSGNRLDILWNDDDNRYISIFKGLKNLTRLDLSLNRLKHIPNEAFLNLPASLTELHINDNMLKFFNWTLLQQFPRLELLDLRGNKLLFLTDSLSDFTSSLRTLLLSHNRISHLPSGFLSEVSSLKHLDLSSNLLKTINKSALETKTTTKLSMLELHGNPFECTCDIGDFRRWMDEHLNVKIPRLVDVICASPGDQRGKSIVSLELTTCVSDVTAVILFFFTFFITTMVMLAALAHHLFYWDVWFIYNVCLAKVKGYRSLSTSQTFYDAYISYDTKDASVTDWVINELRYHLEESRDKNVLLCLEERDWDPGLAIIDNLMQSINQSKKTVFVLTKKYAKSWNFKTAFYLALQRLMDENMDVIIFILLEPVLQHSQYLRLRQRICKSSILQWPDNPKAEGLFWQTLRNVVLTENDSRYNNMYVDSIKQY
Toll-like receptor 4, sequence (O00206 whole entry): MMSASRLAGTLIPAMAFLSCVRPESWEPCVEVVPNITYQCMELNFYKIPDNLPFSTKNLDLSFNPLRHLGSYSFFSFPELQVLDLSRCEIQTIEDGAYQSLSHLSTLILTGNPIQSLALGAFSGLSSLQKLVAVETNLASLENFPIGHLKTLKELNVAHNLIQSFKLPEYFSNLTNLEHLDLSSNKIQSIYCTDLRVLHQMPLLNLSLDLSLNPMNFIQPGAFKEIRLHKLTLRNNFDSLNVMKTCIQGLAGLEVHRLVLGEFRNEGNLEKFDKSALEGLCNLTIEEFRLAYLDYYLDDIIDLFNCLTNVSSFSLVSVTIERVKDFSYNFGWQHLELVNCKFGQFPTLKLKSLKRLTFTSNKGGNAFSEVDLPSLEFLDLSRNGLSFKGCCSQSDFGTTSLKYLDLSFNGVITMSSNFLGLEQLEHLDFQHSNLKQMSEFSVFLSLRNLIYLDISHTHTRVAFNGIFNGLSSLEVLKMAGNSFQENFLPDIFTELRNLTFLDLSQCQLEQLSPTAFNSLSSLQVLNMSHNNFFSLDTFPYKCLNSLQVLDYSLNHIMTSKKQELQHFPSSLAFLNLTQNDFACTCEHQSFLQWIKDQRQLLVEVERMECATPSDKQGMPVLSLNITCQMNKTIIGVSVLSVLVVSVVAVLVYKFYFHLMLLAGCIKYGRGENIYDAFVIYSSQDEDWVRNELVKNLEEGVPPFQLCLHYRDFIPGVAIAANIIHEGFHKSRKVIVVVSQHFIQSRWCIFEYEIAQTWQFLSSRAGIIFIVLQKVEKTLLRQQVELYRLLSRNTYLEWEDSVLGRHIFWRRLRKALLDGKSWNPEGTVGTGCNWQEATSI

In general, IC50 refers to the concentration needed to halve the response being measured. Higher therefore signals a need for much substance. One may read the EC50 as the concentration that produces a half-maximal response. For the compound `O=[N+]([O-])c1ccc(COc2cc3c(cc2OCc2ccc([N+](=O)[O-])cc2)OC2(C=C3)CCOCC2)cc1`, the Activity result in the experiment on HeLa [1] is “Dose-dependent effect”; in [2] it was “Dose-dependent effect”; with HeLa [3], “Dose-dependent effect”; in the experiment with HeLa [4], 39%; in experiment [5], “Dose-dependent effect”; in the experiment on HeLa [6], 46%. For the same compound, the Activity in the experiment on HeLa [7] is 20%; with HeLa [8] it was 41%; with HeLa [9], 19%; in the experiment on HeLa [11], “Dose-dependent effect”; in experiment [12], “Dose-dependent effect”. The IC50 in the experiment on HeLa [1] was 15.8 µM; in the experiment on HMEC [10], 79.5 µM; in the experiment on HeLa [11] it was 2.71 µM; in the experiment on HMEC [13], above 100 µM. Besides, the EC50 at Toll-like receptor 4, at Toll-like receptor 7, on Toll-like receptor 2 and at Toll-like receptor 5 was above 100 µM throughout.

The values above are taken from ChEMBL document CHEMBL4014338, “Discovery of Small Molecules as Multi-Toll-like Receptor Agonists with Proinflammatory and Anticancer Activities” (J Med Chem, 2017).
